Data from ChEMBL document CHEMBL5058577, “EUbOPEN Chemogenomics Library 2 (Multiplex)” (2022).

System: Fibroblast
Assay: Multiplex assay against human fibroblast
Format: toxicity, cell-based
How it was run: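 Live cells carried four stains from seeding: Hoechst33342, BioTracker Green Microtubule Cytoskeleton Dye, MitoTracker Red and Annexin V Alexa Fluor 680. They were imaged on a CQ1 microscope at 37°C and 5% CO2 after compound addition. Using CellPathfinder machine-learning gating, cells were split into Hoechst high-intensity objects or normal cells, normal cells into healthy, pyknosed or fragmented nuclei, and pyknosed cells into mitotic or apoptotic; tubulin, mitochondrial-mass and membrane-permeability phenotypes are per cents of healthy-nucleus cells.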

[1] = 12 h, 1 µM, compound concentration 1 uM, replicate 1
[2] = 12 h, 1 µM, compound concentration 1 uM, replicate 2
[3] = 12 h, 10 µM, compound concentration 10 uM, replicate 1
[4] = 12 h, 10 µM, compound concentration 10 uM, replicate 2
[5] = 24 h, 1 µM, compound concentration 1 uM, replicate 1
[6] = 24 h, 1 µM, compound concentration 1 uM, replicate 2
[7] = 24 h, 10 µM, compound concentration 10 uM, replicate 1
[8] = 24 h, 10 µM, compound concentration 10 uM, replicate 2
[9] = 48 h, 1 µM, compound concentration 1 uM, replicate 1
[10] = 48 h, 1 µM, compound concentration 1 uM, replicate 2
[11] = 48 h, 10 µM, compound concentration 10 uM, replicate 1
[12] = 48 h, 10 µM, compound concentration 10 uM, replicate 2

## Nc1nc(-c2ccco2)c2cnn(Cc3ccccc3F)c2n1
[1]
  Population Apoptotic (%): 50%
  Population Fragmented Nuclei (%): 10%
  Population Healthy Nuclei (%): 78%
  Population Hoechst High Intensity Objects (%): 0%
  Population Membrane Permeable-Phenotype (%): 1%
  Population Mitochondria Different-Phenotype (%): 2%
  Population Mitotic Cells (%): 50%
  Population Normal (%): 99%
  Population Pyknosed Nuclei (%): 11%
  Population Tubulin-Different-Phenotype (%): 26%
  Total Cell Count: 189
[2]
  Population Apoptotic (%): 45%
  Population Fragmented Nuclei (%): 31%
  Population Healthy Nuclei (%): 50%
  Population Hoechst High Intensity Objects (%): 6%
  Population Membrane Permeable-Phenotype (%): 2%
  Population Mitochondria Different-Phenotype (%): 5%
  Population Mitotic Cells (%): 54%
  Population Normal (%): 93%
  Population Pyknosed Nuclei (%): 17%
  Population Tubulin-Different-Phenotype (%): 42%
  Total Cell Count: 144
[3]
  Population Apoptotic (%): 54%
  Population Fragmented Nuclei (%): 16%
  Population Healthy Nuclei (%): 61%
  Population Hoechst High Intensity Objects (%): 8%
  Population Membrane Permeable-Phenotype (%): 0%
  Population Mitochondria Different-Phenotype (%): 7%
  Population Mitotic Cells (%): 45%
  Population Normal (%): 91%
  Population Pyknosed Nuclei (%): 21%
  Population Tubulin-Different-Phenotype (%): 38%
  Total Cell Count: 123
[4]
  Population Apoptotic (%): 47%
  Population Fragmented Nuclei (%): 39%
  Population Healthy Nuclei (%): 44%
  Population Hoechst High Intensity Objects (%): 10%
  Population Membrane Permeable-Phenotype (%): 5%
  Population Mitochondria Different-Phenotype (%): 13%
  Population Mitotic Cells (%): 52%
  Population Normal (%): 89%
  Population Pyknosed Nuclei (%): 16%
  Population Tubulin-Different-Phenotype (%): 51%
  Total Cell Count: 147
[5]
  Population Apoptotic (%): 50%
  Population Fragmented Nuclei (%): 9%
  Population Healthy Nuclei (%): 82%
  Population Hoechst High Intensity Objects (%): 0%
  Population Membrane Permeable-Phenotype (%): 0%
  Population Mitochondria Different-Phenotype (%): 2%
  Population Mitotic Cells (%): 50%
  Population Normal (%): 100%
  Population Pyknosed Nuclei (%): 7%
  Population Tubulin-Different-Phenotype (%): 24%
  Total Cell Count: 180
[6]
  Population Apoptotic (%): 56%
  Population Fragmented Nuclei (%): 29%
  Population Healthy Nuclei (%): 53%
  Population Hoechst High Intensity Objects (%): 6%
  Population Membrane Permeable-Phenotype (%): 4%
  Population Mitochondria Different-Phenotype (%): 5%
  Population Mitotic Cells (%): 43%
  Population Normal (%): 93%
  Population Pyknosed Nuclei (%): 17%
  Population Tubulin-Different-Phenotype (%): 37%
  Total Cell Count: 139
[7]
  Population Apoptotic (%): 70%
  Population Fragmented Nuclei (%): 19%
  Population Healthy Nuclei (%): 66%
  Population Hoechst High Intensity Objects (%): 6%
  Population Membrane Permeable-Phenotype (%): 1%
  Population Mitochondria Different-Phenotype (%): 8%
  Population Mitotic Cells (%): 29%
  Population Normal (%): 93%
  Population Pyknosed Nuclei (%): 14%
  Population Tubulin-Different-Phenotype (%): 39%
  Total Cell Count: 127
[8]
  Population Apoptotic (%): 43%
  Population Fragmented Nuclei (%): 43%
  Population Healthy Nuclei (%): 44%
  Population Hoechst High Intensity Objects (%): 8%
  Population Membrane Permeable-Phenotype (%): 15%
  Population Mitochondria Different-Phenotype (%): 5%
  Population Mitotic Cells (%): 56%
  Population Normal (%): 91%
  Population Pyknosed Nuclei (%): 11%
  Population Tubulin-Different-Phenotype (%): 46%
  Total Cell Count: 147
[9]
  Population Apoptotic (%): 45%
  Population Fragmented Nuclei (%): 16%
  Population Healthy Nuclei (%): 77%
  Population Hoechst High Intensity Objects (%): 3%
  Population Membrane Permeable-Phenotype (%): 2%
  Population Mitochondria Different-Phenotype (%): 1%
  Population Mitotic Cells (%): 54%
  Population Normal (%): 96%
  Population Pyknosed Nuclei (%): 6%
  Population Tubulin-Different-Phenotype (%): 26%
  Total Cell Count: 182
[10]
  Population Apoptotic (%): 57%
  Population Fragmented Nuclei (%): 41%
  Population Healthy Nuclei (%): 48%
  Population Hoechst High Intensity Objects (%): 6%
  Population Membrane Permeable-Phenotype (%): 4%
  Population Mitochondria Different-Phenotype (%): 9%
  Population Mitotic Cells (%): 42%
  Population Normal (%): 93%
  Population Pyknosed Nuclei (%): 10%
  Population Tubulin-Different-Phenotype (%): 37%
  Total Cell Count: 147
[11]
  Population Apoptotic (%): 80%
  Population Fragmented Nuclei (%): 25%
  Population Healthy Nuclei (%): 65%
  Population Hoechst High Intensity Objects (%): 9%
  Population Membrane Permeable-Phenotype (%): 0%
  Population Mitochondria Different-Phenotype (%): 10%
  Population Mitotic Cells (%): 20%
  Population Normal (%): 90%
  Population Pyknosed Nuclei (%): 9%
  Population Tubulin-Different-Phenotype (%): 27%
  Total Cell Count: 115
[12]
  Population Apoptotic (%): 50%
  Population Fragmented Nuclei (%): 50%
  Population Healthy Nuclei (%): 38%
  Population Hoechst High Intensity Objects (%): 5%
  Population Membrane Permeable-Phenotype (%): 16%
  Population Mitotic Cells (%): 50%
  Population Normal (%): 94%
  Population Pyknosed Nuclei (%): 10%
  Population Tubulin-Different-Phenotype (%): 51%
  Total Cell Count: 155
